According to ChEMBL document CHEMBL1123840, “Synthesis and evaluation of melphalan-containing N,N-dialkylenkephalin analogues as irreversible antagonists of the delta opioid receptor” (J Med Chem, 1987):
“And” between values parts separate entries of the source, which are not always exact repeats. Identical values can stand only once. Square brackets hold non-standard residues; d marks the D form. Peptide text beside a SMILES is read from it. * marks the point of attachment. ξ: configuration not given here. Tyr(Nα,Nα-Bn2) = O=C([C@H](Cc1ccc(O)cc1)N(Cc1ccccc1)Cc1ccccc1)*; Phe(4-N(CH2CH2Cl)2) = N[C@@H](Cc1ccc(N(CCCl)CCCl)cc1)C(=O)O; ξPhe(4-N(CH2CH2Cl)2) = NC(Cc1ccc(N(CCCl)CCCl)cc1)C(=O)O; X1 = O=C(C(Cc1ccc(O)cc1)N(Cc1ccccc1)Cc1ccccc1)*; ξL = CC(C)CC(N)C(=O)O; Aib = CC(C)(N)C(=O)O

Assays:
[1] = species on record: Cavia porcellus; test: Reversible opioid agonist activity in the electrically stimulated guinea pig ileum(GPI) at 1 uM concentration (Exp 1); assay type: functional
[2] = target: Mu-type opioid receptor (Homo sapiens) (UniProt P35372); test: Ratio of IC50 of […] (agonist) after 10 min of incubation along with compound (antagonist) and IC50 of agonist in absence of compound for mu opioid receptor at 1 uM in MVD assay; assay type: functional; details: Mus musculus
Summary of the method: (§1)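 Reversible antagonism was measured in electrically stimulated isolated tissue (MVD or GPI) with the antagonist present. Agonists were morphine (μ), ethylketazocine (κ) and DADLE (δ). The value is the agonist IC50 with antagonist divided by the IC50 without it, i.e. the fold rightward shift of the agonist dose-response curve. Mean ± SEM, n = 3 unless otherwise noted.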

[3] = target: Mu-type opioid receptor (Cavia porcellus) (UniProt P97266); test: Ratio of IC50 of […] (agonist) after 10 min of incubation along with compound (antagonist) and IC50 of agonist in absence of compound for mu opioid receptor at 1 uM in GPI assay (Exp 2); assay type: functional; summary of the method: as §1
[4] = target: Kappa-type opioid receptor (Cavia porcellus) (UniProt P41144); test: Ratio of IC50 of ethylketazocine (agonist) after 10 min of incubation along with compound (antagonist) and IC50 of agonist in absence of compound for kappa opioid receptor at 1 uM in GPI assay (Exp 1); assay type: functional; summary of the method: as §1
[5] = target: Delta-type opioid receptor (Mus musculus) (UniProt P32300); test: Ratio of IC50 of DADLE (agonist) after 10 min of incubation along with compound (antagonist) and IC50 of agonist in the absence of compound for delta opioid receptor at 1 uM in MVD assay; assay type: functional; summary of the method: as §1
[6] = species on record: Cavia porcellus; test: (§2) Reversible opioid agonist activity in the electrically stimulated guinea pig ileum(GPI) at 1 uM concentration (Exp 2); assay type: functional
[7] = species on record: Cavia porcellus; test: Reversible opioid antagonist activity in the electrically stimulated guinea pig ileum(GPI). Antagonist activity was evaluated with morphine at 0.02 uM concentration (Exp 2); assay type: functional
[8] = species on record: Mus musculus; test: (§3) Reversible opioid agonist activity in the electrically stimulated mouse vas deferens(MVD) at 1 uM concentration; assay type: functional
[9] = target: Kappa-type opioid receptor (Cavia porcellus) (UniProt P41144); test: Ratio of IC50 of ethylketazocine (agonist) after 10 min of incubation along with compound (antagonist) and IC50 of agonist in absence of compound for kappa opioid receptor at 1 uM in GPI assay; assay type: functional; summary of the method: as §1
[10] = target: Mu-type opioid receptor (Cavia porcellus) (UniProt P97266); test: Ratio of IC50 of […] (agonist) after 10 min of incubation along with compound (antagonist) and IC50 of agonist in absence of compound for mu opioid receptor at 1 uM in GPI assay; assay type: functional; summary of the method: as §1
[11] = target: Delta-type opioid receptor (Mus musculus) (UniProt P32300); test: Ratio of IC50 of DADLE (agonist) after 10 min of incubation along with compound (antagonist) and IC50 of agonist in the absence of compound for Opioid receptor delta 1 at 10 uM in MVD assay; assay type: functional; summary of the method: as §1
[12] = target: T1, Opioid receptors; mu/kappa/delta (Homo sapiens) (UniProt P41145+P41143+P35372); details: Cavia porcellus; Ileum; 1 uM
[13] = target: T1, Opioid receptors; mu/kappa/delta (Homo sapiens); test: as §2; assay type: functional, tissue-based; details: Cavia porcellus, target entry is the homologue from another species
[14] = target: Mu-type opioid receptor (Mus musculus) (UniProt P42866); test: Ratio of IC50 of […] (agonist) after 10 min of incubation along with compound (antagonist) and IC50 of agonist in absence of compound for Opioid receptor mu 1 at 1 uM in MVD assay; assay type: functional; summary of the method: as §1
[15] = target: Mu-type opioid receptor (Cavia porcellus) (UniProt P97266); details: 1 uM
[16] = species on record: Mus musculus; test: Ratio of IC50 of DADLE (agonist) expossed to the compound for 10 min and then washed 30 times to Ratio of IC50 of morphine (agonist) prior to exposure to compound; assay type: functional
Summary of the method: (§4)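 Irreversible antagonism was measured in isolated tissue. The tissue was exposed to the compound for 10 min (30 min in some cases), then washed 30 times with fresh buffer to remove non-covalently bound ligand. Agonist IC50 was then redetermined. The ratio is this post-wash IC50 over the agonist IC50 in the same tissue before exposure. Mean ± SEM, n = 3 unless otherwise noted.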

[17] = target: Mu-type opioid receptor (Cavia porcellus) (UniProt P97266); details: 1 uM; remark: listed apart in the source
[18] = target: Kappa-type opioid receptor (Cavia porcellus) (UniProt P41144); test: Ratio of IC50 of ethylketazocine (agonist) after 10 min of incubation along with compound (antagonist) and IC50 of agonist in absence of compound for Opioid receptor kappa 1 at 1 uM in GPI assay (Exp 1); assay type: functional; summary of the method: as §1
[19] = target: Delta-type opioid receptor (Mus musculus) (UniProt P32300); test: Ratio of IC50 of DADLE (agonist) after 10 min of incubation along with compound (antagonist) and IC50 of agonist in the absence of compound for Opioid receptor delta 1 at 1 uM in MVD assay; assay type: functional; summary of the method: as §1
[20] = target: T2, Opioid receptor (Mus musculus) (UniProt P42866+P32300+P33534); test: as §3; assay type: functional
[21] = target: T2, Opioid receptor (Mus musculus); test: Reversible opioid agonist activity in the electrically stimulated mouse vas deferens(MVD) at 10 uM of concentration; assay type: functional
[22] = species on record: Mus musculus; test: Ratio of IC50 of morphine (agonist) expossed to the compound for 10 min and then washed 30 times to Ratio of IC50 of morphine (agonist) prior to exposure to compound; assay type: functional; summary of the method: as §4
[23] = target: Mu-type opioid receptor (Mus musculus) (UniProt P42866); details: 10 uM
[24] = target: Kappa-type opioid receptor (Cavia porcellus) (UniProt P41144); test: Ratio of IC50 of ethylketazocine (agonist) after 10 min of incubation along with compound (antagonist) and IC50 of agonist in absence of compound for Opioid receptor kappa 1 at 1 uM in GPI assay (Exp 2); assay type: functional; summary of the method: as §1
[25] = target: Kappa-type opioid receptor (Cavia porcellus) (UniProt P41144); details: 1 uM
[26] = target: Delta-type opioid receptor (Homo sapiens) (UniProt P41143); details: Cavia porcellus; 1 uM
[27] = target: Delta-type opioid receptor (Homo sapiens) (UniProt P41143); details: Cavia porcellus; 1 uM; remark: listed apart in the source
[28] = target: Delta-type opioid receptor (Mus musculus) (UniProt P32300); details: 10 uM
[29] = target: Delta-type opioid receptor (Homo sapiens) (UniProt P41143); details: Cavia porcellus; 1 uM; remark: listed apart in the source
[30] = species on record: Cavia porcellus; test: as §2

Chain of Delta-type opioid receptor (Mus musculus) (P32300 whole entry): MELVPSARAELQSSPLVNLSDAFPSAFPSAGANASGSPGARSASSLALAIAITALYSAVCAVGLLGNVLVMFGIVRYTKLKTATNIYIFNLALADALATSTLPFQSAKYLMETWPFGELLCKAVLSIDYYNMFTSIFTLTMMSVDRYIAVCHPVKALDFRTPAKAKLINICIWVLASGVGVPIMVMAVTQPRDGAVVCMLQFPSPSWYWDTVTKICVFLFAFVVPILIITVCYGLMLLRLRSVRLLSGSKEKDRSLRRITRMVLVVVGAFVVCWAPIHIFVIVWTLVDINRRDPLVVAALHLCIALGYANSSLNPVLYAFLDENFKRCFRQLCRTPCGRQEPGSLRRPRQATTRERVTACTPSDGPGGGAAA
Chain of Mu-type opioid receptor (Cavia porcellus) (P97266 whole entry): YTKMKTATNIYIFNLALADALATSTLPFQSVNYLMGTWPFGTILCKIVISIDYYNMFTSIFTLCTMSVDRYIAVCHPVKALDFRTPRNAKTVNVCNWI
Chain of Delta-type opioid receptor (Homo sapiens) (P41143 whole entry): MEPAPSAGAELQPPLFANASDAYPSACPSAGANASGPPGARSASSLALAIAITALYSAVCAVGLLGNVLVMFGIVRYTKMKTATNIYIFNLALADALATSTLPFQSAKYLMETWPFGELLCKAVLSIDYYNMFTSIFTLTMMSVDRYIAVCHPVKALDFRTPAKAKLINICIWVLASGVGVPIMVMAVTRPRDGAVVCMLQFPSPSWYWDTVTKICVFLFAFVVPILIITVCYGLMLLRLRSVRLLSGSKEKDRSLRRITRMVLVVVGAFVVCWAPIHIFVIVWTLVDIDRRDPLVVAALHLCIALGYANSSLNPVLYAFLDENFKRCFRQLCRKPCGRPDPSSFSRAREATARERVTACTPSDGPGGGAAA
Chain of Kappa-type opioid receptor (Cavia porcellus) (P41144 whole entry): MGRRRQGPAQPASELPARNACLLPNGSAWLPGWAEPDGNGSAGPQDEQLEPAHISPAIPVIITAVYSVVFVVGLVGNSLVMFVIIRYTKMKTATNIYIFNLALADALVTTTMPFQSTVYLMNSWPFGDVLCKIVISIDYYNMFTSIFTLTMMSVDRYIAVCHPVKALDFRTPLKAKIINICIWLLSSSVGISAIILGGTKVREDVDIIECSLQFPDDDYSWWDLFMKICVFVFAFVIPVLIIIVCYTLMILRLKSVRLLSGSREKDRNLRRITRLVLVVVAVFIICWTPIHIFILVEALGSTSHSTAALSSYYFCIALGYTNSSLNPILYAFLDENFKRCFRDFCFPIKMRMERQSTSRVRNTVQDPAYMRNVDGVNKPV
Chain of Mu-type opioid receptor (Homo sapiens) (P35372 whole entry): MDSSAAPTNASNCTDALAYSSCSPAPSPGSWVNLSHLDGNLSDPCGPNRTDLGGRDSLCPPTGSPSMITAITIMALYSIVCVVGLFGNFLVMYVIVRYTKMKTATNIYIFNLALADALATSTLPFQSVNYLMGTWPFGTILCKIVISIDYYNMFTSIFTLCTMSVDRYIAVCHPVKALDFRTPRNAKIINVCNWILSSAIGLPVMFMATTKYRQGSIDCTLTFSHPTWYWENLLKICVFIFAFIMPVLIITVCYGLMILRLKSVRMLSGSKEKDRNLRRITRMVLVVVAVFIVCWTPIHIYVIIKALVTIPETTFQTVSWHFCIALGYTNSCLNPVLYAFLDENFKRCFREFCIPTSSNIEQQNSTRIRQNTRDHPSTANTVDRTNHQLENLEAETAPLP
T2 sequence (P32300 whole entry, looked up): as the sequence (P32300 whole entry) above
T2 sequence (P33534 whole entry, looked up): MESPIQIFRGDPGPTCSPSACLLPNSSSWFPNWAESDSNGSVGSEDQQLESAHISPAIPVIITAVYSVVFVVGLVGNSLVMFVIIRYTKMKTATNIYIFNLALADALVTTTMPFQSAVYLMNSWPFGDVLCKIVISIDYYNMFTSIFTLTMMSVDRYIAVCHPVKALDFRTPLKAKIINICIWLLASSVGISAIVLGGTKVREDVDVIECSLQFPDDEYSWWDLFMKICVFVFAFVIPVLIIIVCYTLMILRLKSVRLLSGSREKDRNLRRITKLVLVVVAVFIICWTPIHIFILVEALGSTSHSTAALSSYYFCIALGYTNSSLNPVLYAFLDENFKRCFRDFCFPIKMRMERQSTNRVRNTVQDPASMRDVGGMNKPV
T2 sequence (P42866 whole entry, looked up): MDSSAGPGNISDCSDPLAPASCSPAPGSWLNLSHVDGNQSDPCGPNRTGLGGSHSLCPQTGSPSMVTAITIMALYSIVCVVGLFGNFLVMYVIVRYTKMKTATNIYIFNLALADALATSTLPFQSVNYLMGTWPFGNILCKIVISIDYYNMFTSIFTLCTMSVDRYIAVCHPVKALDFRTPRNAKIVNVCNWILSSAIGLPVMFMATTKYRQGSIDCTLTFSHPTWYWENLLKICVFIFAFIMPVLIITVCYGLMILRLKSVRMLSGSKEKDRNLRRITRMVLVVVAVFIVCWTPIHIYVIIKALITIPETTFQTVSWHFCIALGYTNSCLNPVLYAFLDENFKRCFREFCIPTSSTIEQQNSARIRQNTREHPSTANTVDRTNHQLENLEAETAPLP
Chain of Mu-type opioid receptor (Mus musculus) (P42866 whole entry): as the sequence (P42866 whole entry, looked up) above
T1 sequence (P35372 whole entry, looked up): as the sequence (P35372 whole entry) above
T1 sequence (P41143 whole entry, looked up): as the sequence (P41143 whole entry) above
T1 sequence (P41145 whole entry, looked up): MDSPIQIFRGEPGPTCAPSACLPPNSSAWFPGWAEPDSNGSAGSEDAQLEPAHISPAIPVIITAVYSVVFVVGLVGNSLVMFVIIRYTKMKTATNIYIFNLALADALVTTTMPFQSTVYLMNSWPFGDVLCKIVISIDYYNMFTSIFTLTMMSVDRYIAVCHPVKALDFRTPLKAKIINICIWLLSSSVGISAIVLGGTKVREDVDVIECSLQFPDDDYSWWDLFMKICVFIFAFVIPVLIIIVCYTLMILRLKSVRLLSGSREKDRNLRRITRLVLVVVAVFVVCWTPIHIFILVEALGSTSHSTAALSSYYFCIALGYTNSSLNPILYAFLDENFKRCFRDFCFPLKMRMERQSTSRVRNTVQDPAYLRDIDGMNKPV

## CC(C)C[C@H](NC(=O)[C@H](Cc1ccccc1)NC(=O)C(C)(C)NC(=O)C(C)(C)NC(=O)[C@H](Cc1ccc(O)cc1)N(Cc1ccccc1)Cc1ccccc1)C(=O)O ({Tyr(Nα,Nα-Bn2)}-[Aib][Aib]FL-OH)
[1]
  inhibition at 1 µM: 68.7%
[2]
  IC50 ratio: 1
[3]
  IC50 ratio: 0.7
[4]
  IC50 ratio: 1
[5]
  IC50 ratio: 5.6
[6]
  IC50: 300 nM
[7]
  IC50 ratio: 1.3
[8]
  inhibition at 1 µM: 25.7%

## CC(C)C[C@H](NC(=O)[C@H](Cc1ccc(N(CCCl)CCCl)cc1)NC(=O)C(C)(C)NC(=O)C(C)(C)NC(=O)[C@H](Cc1ccc(O)cc1)N(Cc1ccccc1)Cc1ccccc1)C(=O)O ({Tyr(Nα,Nα-Bn2)}-[Aib][Aib][Phe(4-N(CH2CH2Cl)2)]L-OH)
[1]
  Inhibition: 12.5%
[1]; Cavia porcellus, Ileum
  inhibition at 1 µM: 9.4%
[2]
  IC50 ratio: 1
[9]
  IC50 ratio: 0.2 and 0.3
[5]
  IC50 ratio: 1.2
[10]
  IC50 ratio: 0.4 and 1
[8]
  inhibition at 1 µM: 22.5%

## CC(C)CC(NC(=O)C(Cc1ccc(N(CCCl)CCCl)cc1)NC(=O)CNC(=O)CNC(=O)C(Cc1ccc(O)cc1)N(Cc1ccccc1)Cc1ccccc1)C(=O)O (stereo unspecified) (X1-GG[ξPhe(4-N(CH2CH2Cl)2)][ξL]-OH)
[11]
  IC50 ratio: 7.7
[12]
  inhibition: 4.8%
[13]
  inhibition: 10%
[14]
  IC50 ratio: 1
[15]
  IC50 ratio: 0.7
[16]
  IC50 ratio: 2.4
[17]
  IC50 ratio: 0.5
[18]
  IC50 ratio: 0.4
[19]
  IC50 ratio: 3
[20]
  inhibition: 16.2%
[21]
  inhibition: 18.3%
[22]
  IC50 ratio: 1.2
[23]
  IC50 ratio: 1.7
[24]
  IC50 ratio: 0.4

## CC(C)C[C@H](NC(=O)[C@H](Cc1ccccc1)NC(=O)CNC(=O)CNC(=O)[C@H](Cc1ccc(O)cc1)N(Cc1ccccc1)Cc1ccccc1)C(=O)O ({Tyr(Nα,Nα-Bn2)}-GGFL-OH)
[1]
  inhibition at 1 µM: 1.9%
[2]
  IC50 ratio: 0.6
[4]
  IC50 ratio: 1
[5]
  IC50 ratio: 6.6
[25]
  IC50 ratio: 1
[26]
  IC50 ratio: 2.5
[27]
  IC50 ratio: 1.2
[28]
  IC50 ratio: 96.9
[8]
  inhibition at 1 µM: 11.4%
[22]
  IC50 ratio: 1
[29]
  IC50 ratio: 0.8
[30]
  inhibition at 1 µM: 2.9%
